The text below walks through data of ChEMBL document CHEMBL1177703, “Design and synthesis of novel xyloketal derivatives and their vasorelaxing activities in rat thoracic aorta and angiogenic activities in zebrafish angiogenesis screen” (J Med Chem, 2010).

Where a name gives a salt, the structure may show the parent alone. The source made the active and inactive calls. The calls are words filed in the database; no cut-off is given here. A value given as a limit tells only on which side of the number the result lay.

Data set [1] deals with Aorta. The experiment in a line: Vasorelaxant activity in Sprague-Dawley rat endothelium intact thoracic aortic rings assessed as inhibition of KPSS-induced contraction. Format: functional, tissue-based. Summed up: (§1)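 Rat thoracic aortic rings (2-3 mm) held in Krebs bicarbonate at 37 °C, pH 7.4, gassed with 95% O2/5% CO2. Endothelium accepted as intact with >80% relaxation to 1 μM ACh after 1 μM phenylephrine, and as denuded with no ACh response. Rings precontracted with KCl (30 mM intact, 25 mM denuded). Cumulative curves 0.5-200 μM, vehicle 2% DMSO, one curve per ring; EC50 derived.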

Data set [2] deals with Aorta. In words: Vasorelaxant activity in Sprague-Dawley rat endothelium denuded thoracic aortic rings assessed as inhibition of KCL-induced contraction. Format: functional, tissue-based. Summed up:
as §1

The species named for data set [3] is Danio rerio. The experiment in a line: Angiogenic activity in zebrafish embryo at 100 uM after 72 hrs by microscopical analysis.
For data set [4], the system named is HUVEC. In words: Cytotoxicity against HUVEC assessed as cell viability > 200 uM after 24 hrs by MTT assay. Format: cell-based. Particulars: human. In general terms: Tetrazolium dyes change colour on reduction, which living cells bring about.
The test system of data set [5] is HUVEC. The experiment in a line: Induction of nitric oxide production in HUVEC at 20 uM after 24 hrs by griess reaction in presence of L-NAME. Format: functional, cell-based. Particulars: Homo sapiens. Put shortly: (§2)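 HUVECs preincubated 24 h with 20 μM compound, alone or together with 100 μM L-NAME. Nitrite in 100 μL medium mixed 1:1 with Griess reagent for 15 min, absorbance read at 540 nm, quantified against a NaNO2 standard curve run with each experiment. Samples in triplicate; mean ± SD, n = 6.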
On the technique in general: Griess reagent forms a coloured azo dye with nitrite.

For data set [6], the system named is HUVEC. In words: Induction of nitric oxide production in HUVEC at 20 uM after 24 hrs by griess reaction. Format: functional, cell-based. Particulars: Homo sapiens. Put shortly:
as §2

Data set [7] concerns HUVEC. The experiment in a line: Protection against oxidatively modified low density lipoprotein-induced cell injury in HUVEC assessed as cell viability at 20 uM pretreated for 30 mins before oxLDL challenge measured after 24 hrs by MTT assay. Type of data set: functional, cell-based. Particulars: Homo sapiens. Summed up: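 HUVECs pretreated 30 min with 20 μM compound, then given oxLDL (150 μg/mL) or vehicle for 24 h. MTT added and absorbance read at 570 nm after 4 h. Mean ± SD, n = 6.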

For data set [8], the species on record is Danio rerio. The experiment in a line: Angiogenic activity in zebrafish embryo after 72 hrs by microscopical analysis.

In general, EC50 refers to the concentration that produces a half-maximal response. `CNC(=O)c1c(O)c2c(c3c1O[C@@]1(C)OC[C@H](C)[C@H]1C3)O[C@@]1(C)OC[C@H](C)[C@H]1C2`: the EC50 in the data set on Aorta [1] came to 9 µM; with Aorta [2], 15 µM. Further, the Angiogenic activity entry in the data set filed under Danio rerio [3] is “Active”. The Activity result with HUVEC [4] is given as “Non-toxic”.
For `COC(=O)C(C)NC(=O)c1c(O)c2c(c3c1O[C@@]1(C)OC[C@H](C)[C@H]1C3)O[C@@]1(C)OC[C@H](C)[C@H]1C2` (stereo partly drawn), in that order: 5 µM, 13 µM, “Active” and “Non-toxic”.
As for `C[C@H]1CO[C@]2(C)Oc3c(c4c(c5c3C[C@@H]3[C@@H](C)CO[C@]3(C)O5)C[C@@H]3[C@@H](C)CO[C@]3(C)O4)C[C@H]12`, the outcome with HUVEC [5] was inactive. The figures for the EC50 in the data set with Aorta [1] and in the data set with Aorta [2] were 12 µM and 31 µM, respectively. In addition, in the data set listed under Danio rerio [3], the Angiogenic activity entry is “Active”. Also, the outcome with HUVEC [6] was Active. Also, the Activity entry with HUVEC [4] is “Non-toxic”.
For the molecule `COC1(C)CCc2c(c3c(c4c2OC(C)(OC)CC4)OC(C)(OC)CC3)O1` (stereo not drawn), the EC50 was found to be 65 µM in the data set with Aorta [1] and 118 µM in the data set on Aorta [2]. Also, the Angiogenic activity result in the data set listed under Danio rerio [3] is “Active”. In the data set on HUVEC [4], the Activity entry was “Non-toxic”.
In the case of `C[C@H]1CO[C@]2(C)Oc3c(c(O)c(Cc4c(O)c5c(c6c4O[C@@]4(C)OC[C@H](C)[C@H]4C6)O[C@@]4(C)OC[C@H](C)[C@H]4C5)c4c3C[C@@H]3[C@@H](C)CO[C@]3(C)O4)C[C@H]12`, the EC50 with Aorta [1] is 87 µM; in the data set on Aorta [2] it was greater than 200 µM. Besides, in the data set filed under Danio rerio [3], the Angiogenic activity entry was “Active”. Besides, the Activity result with HUVEC [4] is reported as “Non-toxic”.
In the case of `CC1COC2(C)Oc3cc(O)cc(O)c3CC12` (racemic), the values for the EC50 in the data set with Aorta [1] and with Aorta [2] were 39 µM and 66 µM, respectively. Further, in the data set listed under Danio rerio [3], the Angiogenic activity entry is “Active”. In the data set with HUVEC [4], the Activity result is on record as “Non-toxic”. Further, the result in the data set with HUVEC [7] was Active.
As to `CC1COC2(C)Oc3c(c4c(c5c3CC3C(C)COC3(C)O5)CC3C(C)COC3(C)O4)CC12` (racemic), the EC50 was 6 µM in the data set with Aorta [1] and 11 µM in the data set on Aorta [2]. In the data set listed under Danio rerio [3], the Angiogenic activity entry was “Active”. Moreover, the Activity entry in the data set on HUVEC [4] is recorded as “Non-toxic”. In addition, the outcome with HUVEC [7] was Active.
As to `CC1COC2(C)Oc3cc(O)c4c(c3CC12)OC1(C)OCC(C)C1C4` (racemic) [(+/-)-XYLOKETAL B], the EC50 turned out to be 19 µM with Aorta [1] and 41 µM in the data set on Aorta [2]. The Angiogenic activity entry in the data set filed under Danio rerio [8] was “Dose-dependent effect”. Besides, in the data set listed under Danio rerio [3], the Angiogenic activity result was “Active”. For the same molecule, the Activity result with HUVEC [4] is on record as “Non-toxic”. Further, in the data set with HUVEC [7], the outcome was Active.
As to `C[C@H]1CO[C@]2(C)Oc3ccc4c(c3C[C@H]12)O[C@@]1(C)OC[C@H](C)[C@H]1C4` [DEHYDROXY XYLOKETAL B], the results for the EC50 in the data set on Aorta [1] and in the data set with Aorta [2] were 55 µM and 72 µM, respectively. The Activity entry in the data set on HUVEC [4] is on record as “Non-toxic”.
The like results for `C[C@H]1CO[C@]2(C)Oc3cccc(O)c3C[C@H]12` [DEHYDROXY XYLOKETAL H] were, in that order, 128 µM, greater than 200 µM and “Non-toxic”.
`Cc1cc2c(c3c1C[C@@H]1[C@@H](C)CO[C@]1(C)O3)C[C@@H]1[C@@H](C)CO[C@]1(C)O2` [METHYL XYLOKETAL B]: in the data set on HUVEC [5], the outcome was inactive. Further, the EC50 in the data set with Aorta [1] came to 40 µM; in the data set with Aorta [2] it was 52 µM. In addition, the Angiogenic activity entry in the data set filed under Danio rerio [3] was “Active”. Further, the outcome in the data set on HUVEC [6] and with HUVEC [7] was Active. Also, the Activity entry with HUVEC [4] is “Non-toxic”.
As for `C[C@H]1CO[C@]2(C)Oc3c(c(O)c(C(=O)O)c4c3C[C@@H]3[C@@H](C)CO[C@]3(C)O4)C[C@H]12` [XYLOKETAL B ACID], the EC50 in the data set on Aorta [1] and in the data set with Aorta [2] was greater than 200 µM throughout. For the same molecule, the Activity entry with HUVEC [4] is “Non-toxic”.
Turning to `C=C=CCOc1cc2c(c3c1C[C@@H]1[C@@H](C)CO[C@]1(C)O3)C[C@@H]1[C@@H](C)CO[C@]1(C)O2` [XYLOKETAL B ALLENIC ETHER], the EC50 in the data set on Aorta [1] stood at 12 µM; in the data set with Aorta [2], 11 µM. The Angiogenic activity result in the data set filed under Danio rerio [3] is “Active”. Further, the Activity entry in the data set with HUVEC [4] was “Non-toxic”. Also, the result in the data set with HUVEC [7] was Active.
`CCCCOc1cc2c(c3c1C[C@@H]1[C@@H](C)CO[C@]1(C)O3)C[C@@H]1[C@@H](C)CO[C@]1(C)O2` [XYLOKETAL B BUTYL ETHER]: the EC50 is 111 µM in the data set on Aorta [1] and greater than 200 µM in the data set with Aorta [2]. Moreover, in the data set with HUVEC [4], the Activity entry is “Non-toxic”.
For `C[C@H]1CO[C@]2(C)Oc3cc(OC/C=C/c4ccccc4)c4c(c3C[C@H]12)O[C@@]1(C)OC[C@H](C)[C@H]1C4` [XYLOKETAL B CINNAMYL ETHER], in that order: 64 µM, greater than 200 µM and “Non-toxic”.
`C[C@H]1CO[C@]2(C)Oc3c(c(O)c(C(N)=O)c4c3C[C@@H]3[C@@H](C)CO[C@]3(C)O4)C[C@H]12` [XYLOKETAL B FORMAMIDE]: the EC50 in the data set on Aorta [1] amounted to 3 µM; with Aorta [2], 10 µM. Moreover, the Angiogenic activity result in the data set listed under Danio rerio [3] was “Active”. Moreover, the Activity result in the data set on HUVEC [4] is listed as “Non-toxic”.
Take `CCCCCCOc1cc2c(c3c1C[C@@H]1[C@@H](C)CO[C@]1(C)O3)C[C@@H]1[C@@H](C)CO[C@]1(C)O2` [XYLOKETAL B HEXYL ETHER]: the half-maximal effective concentration (EC50) in the data set with Aorta [1] and with Aorta [2] was greater than 200 µM each time. Also, the Activity entry in the data set on HUVEC [4] is given as “Non-toxic”.
Regarding `COc1cc2c(c3c1C[C@@H]1[C@@H](C)CO[C@]1(C)O3)C[C@@H]1[C@@H](C)CO[C@]1(C)O2` [XYLOKETAL B METHYL ETHER], the result in the data set with HUVEC [5] was inactive. In addition, the EC50 with Aorta [1] was 17 µM; in the data set on Aorta [2] it was 33 µM. The Angiogenic activity entry in the data set filed under Danio rerio [3] is “Active”. Also, the outcome in the data set with HUVEC [6] and with HUVEC [7] was Active. For the same molecule, the Activity result in the data set with HUVEC [4] is “Non-toxic”.
Consider `COC(=O)c1c(O)c2c(c3c1O[C@@]1(C)OC[C@H](C)[C@H]1C3)O[C@@]1(C)OC[C@H](C)[C@H]1C2` [XYLOKETAL B METHYL FORMATE], for which the EC50 in the data set on Aorta [1] came to 8 µM; in the data set on Aorta [2], 14 µM. Further, the Angiogenic activity entry in the data set filed under Danio rerio [3] was “Active”. Further, in the data set on HUVEC [4], the Activity result was “Non-toxic”.
Take `C#CCOc1cc2c(c3c1C[C@@H]1[C@@H](C)CO[C@]1(C)O3)C[C@@H]1[C@@H](C)CO[C@]1(C)O2` [XYLOKETAL B PROPARGYL ETHER]: in the data set with HUVEC [5], the outcome was inactive. Also, the EC50 in the data set with Aorta [1] turned out to be 23 µM; with Aorta [2], 22 µM. Moreover, the Angiogenic activity entry in the data set listed under Danio rerio [3] is “Active”. Moreover, the outcome in the data set with HUVEC [6] and in the data set with HUVEC [7] was Active. For the same molecule, in the data set with HUVEC [4], the Activity entry is given as “Non-toxic”.
For the molecule `CCCOc1cc2c(c3c1C[C@@H]1[C@@H](C)CO[C@]1(C)O3)C[C@@H]1[C@@H](C)CO[C@]1(C)O2` [XYLOKETAL B PROPYL ETHER], the EC50 was 43 µM in the data set on Aorta [1] and 77 µM with Aorta [2]. The Angiogenic activity entry in the data set filed under Danio rerio [3] is “Active”. In the data set on HUVEC [4], the Activity result is “Non-toxic”. Besides, in the data set with HUVEC [7], the result was Active.
As to `COc1cc(OC)c2c(c1)O[C@@]1(C)OC[C@H](C)[C@H]1C2` [XYLOKETAL H DIMETHYL ESTER], the EC50 was determined as 37 µM in the data set on Aorta [1] and 80 µM in the data set with Aorta [2]. In the data set with HUVEC [4], the Activity result is “Non-toxic”.
